An excerpt weighted towards active compounds, which were near 11% of everything screened.
M1 agonist = M1 muscarinic receptor agonism; AID 626; B-score at 10 µM; CHO-M1 cells, Fluo-4 calcium fluorescence, agonist mode; stronger effect = higher value; 3% of 64,000 active;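 active = fluorescence rise, raw or as B-score row- and column-corrected plate score, outside the 99.7% band of its plate's samples, either direction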
mHtt clearance = compounds clearing mutant huntingtin protein. 0.42% of 47,000 active. inhibition, % at 1.5 µM. HeLa Exon1htt(103Q)mCFP, aggregate imaging; zero = plate's median compound well;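 active = inhibition of aggregate fluorescence above about 70%, also judged a hit by eye on the cell image, limit read from the data, passing the limit was not always enough; inconclusive = no rule stated for this call; inactive = not judged a hit on image review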;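 note: cells exposed to compound for three days before fixation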
D1 allo mod = D1 dopamine receptor (human) allosteric modulation; HEK293 D1, CRE-luciferase, dopamine EC30 potentiation; actives deviate in either direction; 5.9% of 58,000 active; B-score at 10 µM; P21728; AID 641;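 active = luminescence count or its row- and column-corrected plate score outside the 99.7% band of the plate's sample wells, on either side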
SF1 activator = SF-1 (human) activation | Q13285 | CHO-K1 Gal4-SF-1 LBD luciferase reporter; % increase over DMSO SF-1-specific signal | activation, % at 10 µM | 1.9% of 65,000 active | AID 522;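 active = activation above the mean activation of all tested compounds plus 3 SD, cut at about 50% in these data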
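Test system: CHO-K1 cells with Gal4–hSF-1 LBD chimera plus Gal4-driven luciferase; Input: 4,000 cells/well; Compound: 10 µM only; Times: 20 h compound treatment, 37 °C; Measured by: steady-glow luciferase luminescence, read after 15 min reagent incubation; Measure: percent activation versus DMSO; Control set: DMSO and mock-transfected background; Replicates: one test per compound.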
M1 antag = blocks the rat M1 muscarinic receptor response to acetylcholine; B-score at 10 µM; AID 628; CHO-M1 cells, Fluo-4 calcium, ACh EC80 antagonist mode; stronger effect = lower value; 3.4% of 64,000 active;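 active = calcium fluorescence response, raw or row-and-column corrected B-score, differing from the plate sample mean either way at a set confidence level, mostly lower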
RORa activator = activators of human nuclear receptor RORA | P35398 | CHO-K1 Gal4-RORA LBD luciferase reporter, luminescence; percent increase over mock-subtracted basal signal | activation, % at 10 µM | 1.5% of 65,000 active | AID 560;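 active = activation above the mean of all tested compounds plus 3 SD, cut at about 49% in these data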;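 note: 0% = DMSO-treated RORA cells and 100% = added signal equal to DMSO minus mock-transfected cells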
M1 agonist conf = confirmation of rat M1 muscarinic receptor agonists; 19% of 1,700 active; fluorescence change (max-min) at 10 µM; AID 1488; CHO-M1 cells, Fluo-4 calcium fluorescence, agonist mode; actives lie on both sides; shares compounds with M1 agonist;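 active = fluorescence change differs from the solvent-only DMSO control mean at a set confidence level in both duplicate runs; inconclusive = differs from solvent-only control mean in just one of two runs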;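 note: an EC20 dose of acetylcholine follows compound addition during the same imaging run; raw fluorescence intensity difference in instrument units with no normalization to controls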
M4 ag counter = rat M4 muscarinic agonism, M1 counter-screen; AID 1741; shares compounds with M1 agonist; 9% of 1,700 active; CHO M4/Gqi5 cells, Fluo-4 calcium fluorescence, agonist mode; actives lie on both sides; fluorescence change (max-min) at 10 µM;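 active = fluorescence change differing from the plate's solvent-only control wells at 99.7% confidence in both duplicates, whether higher or lower; inconclusive = differs from solvent controls in only one of two duplicates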
Target sequence (P08485 whole entry, looked up): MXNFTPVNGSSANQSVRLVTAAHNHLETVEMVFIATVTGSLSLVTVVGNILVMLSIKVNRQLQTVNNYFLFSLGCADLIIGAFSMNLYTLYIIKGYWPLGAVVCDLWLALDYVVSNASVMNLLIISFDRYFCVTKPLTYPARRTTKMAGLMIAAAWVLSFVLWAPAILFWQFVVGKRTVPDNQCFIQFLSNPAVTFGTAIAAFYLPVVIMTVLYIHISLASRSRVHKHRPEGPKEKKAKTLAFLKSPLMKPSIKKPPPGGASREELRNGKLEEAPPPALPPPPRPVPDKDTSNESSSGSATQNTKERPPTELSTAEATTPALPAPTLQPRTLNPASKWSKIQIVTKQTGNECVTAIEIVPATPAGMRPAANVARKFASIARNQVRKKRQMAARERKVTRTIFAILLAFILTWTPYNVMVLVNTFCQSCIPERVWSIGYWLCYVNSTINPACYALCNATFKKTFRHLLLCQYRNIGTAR
M1 antag conf = confirmation of rat M1 muscarinic receptor antagonists | 43% of 1,700 active | calcium response (max-min fluorescence) at 10 µM | shares compounds with M1 antag | CHO-M1 cells, Fluo-4 calcium, ACh EC80 antagonism; stronger effect = lower value;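 active = calcium response below the same-plate mean of wells given acetylcholine alone at its 80%-effect dose, minus 3 SD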;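 note: raw fluorescence intensity difference in arbitrary instrument units and not normalized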
mGluR4 antag = selectivity test for M1 antagonists: human mGluR4 receptor; 0.9% of 1,700 active; CHO-mGluR4 calcium flux, Fluo-4 fluorescence, glutamate EC80; stronger effect = lower value; shares compounds with M1 antag; fluorescence response (max-min) at 10 µM;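 active = fluorescence response below the plate's average for near-maximal glutamate wells, less 3 SD of those wells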;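 note: raw unnormalized fluorescence span taken in the window right after glutamate addition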
D1 PAM confirm = confirmation of human D1 dopamine receptor allosteric modulators. shares compounds with D1 allo mod. HEK293 D1 CRE-luciferase, dopamine EC30 potentiation; stronger effect = higher value. luminescence at 10 µM. 88% of 2,200 active. AID 642;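 active = luminescence in either of two replicates above the same-plate mean plus 3 SD of the low-dose dopamine control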
D1 no dopamine = activates D1 CRE-luciferase signal without dopamine present; shares compounds with D1 allo mod; HEK293 D1 CRE-luciferase, luminescence, no dopamine; stronger effect = higher value; luminescence at 10 µM; 0.8% of 1,900 active; AID 646; in the data active = luminescence above about 3900
Isoprot counter = alters isoproterenol CRE-luciferase response in HEK293 cells; shares compounds with D1 allo mod; AID 647; HEK293 D1 CRE-luciferase, isoproterenol EC30 counter-screen; 63% of 2,200 active; calls only at 10 µM;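 active = luminescence in either replicate above plate mean of wells with a partly effective reference agonist dose plus 3 SD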;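 note: isoproterenol raises cAMP through native beta-adrenoceptor Gs so signal bypasses D1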
Starred values were filed as active, the others as inactive; i = inactive; ? = inconclusive; · = not tested or not shown; + = active, no number.

SMILES	M1 agonist	mHtt clearance	D1 allo mod	SF1 activator	M1 antag	RORa activator	M1 agonist conf	M4 ag counter	D1 PAM confirm	D1 no dopamine	Isoprot counter	others
Cc1sc(NC(=O)CSc2nnc(COc3ccccc3)n2C)c(C#N)c1C	2.39*	1.7	6.75*	-4.2	-0.168	-2.4	?	-51.3	6452	1688	i
CCCCNC(=O)c1ccc2nc(-c3ccco3)c(-c3ccco3)nc2c1	10.4*	·	3.85*	18.8	-0.575	-16.1	9.42	?	8120*	1444	i
CCOC(=O)C1CCCN(C(=O)c2cc3nc(-c4cccc(OC)c4)cc(C(F)(F)F)n3n2)C1 (configuration not stated)	3.7*	·	10.7*	-9.5	-1.49	-3.5	-14.6	-28.2	14152*	1432	+
Cc1sc(NC(=O)C2CC=CCC2C(=O)O)c(C(=O)OC(C)C)c1C (configuration not stated)	·	-26.3	·	·	·	·	·	·	·	·	·
CCOC(=O)C1CCCN(C(=O)c2cc(Nc3ccc(OC)c(OC)c3)nc3ccccc23)C1 (configuration not stated)	8.29*	-32.9	4.03*	26.5	-0.821	28.2	-19	?	12712*	1464	+
COCCCNc1c2c3c(cccc3[nH]c1=O)C(=O)c1ccccc1-2	466*	51.5	2.97*	·	-13.2*	·	3166*	2818*	8772*	1436	i
c1ccc(-c2nc3nonc3c3nc4ccccc4n23)cc1	-0.699	·	0.799	2.6	-0.885	-15.0	·	·	·	·	·
Cc1cc(-c2nnc3n2N=C(c2ccc(-c4ccccc4)cc2)CS3)n[nH]1	-1.03	·	-0.3	-20.9	-0.628	2.0	·	·	·	·	·
CCOC(=O)C1CCCN(C(=O)c2cnn3c(C(F)(F)F)cc(-c4ccccc4)nc23)C1 (configuration not stated)	0.47	·	-1.28	8.0	-0.378	9.0	·	·	·	·	·
COc1ccc(C2=CC(c3ccc(F)cc3)n3nnnc3N2)cc1 (configuration not stated)	0.532	·	·	5.8	0.221	-8.4	·	·	·	·	·
CCc1nnc(NC(=O)CSc2nccn2-c2cc(C)cc(C)c2)s1	-0.934	·	-0.662	15.5	0.0924	0.7	·	·	·	·	·
CNC(=O)c1cc(S(=O)(=O)N(C)C)ccc1Cl	0.373	17.3	-0.334	-5.5	-0.238	0.2	·	·	·	·	·
CCCNc1ncnc2nc[nH]c12	-0.387	·	·	-2.7	0.0299	-19.2	·	·	·	·	·
CCOc1ccc(-c2noc(COC)n2)cc1OC	3.2*	-21.5	3.39*	0.8	0.201	6.3	-3.5	-33.6	8824*	1732	i
CC1=C(C(=O)OCC2CCCO2)C(c2ccncc2)C2=C(CC(C)(C)CC2=O)N1 (configuration not stated)	0.0543	·	-0.667	12.8	-0.628	-8.8	·	·	·	·	·
CCN(CC)c1ccc2c(c1)OC(N)=C(C#N)C2c1cccnc1 (configuration not stated)	18.3*	·	9.28*	-64.6	-4.59*	-25.5	681*	652*	13200*	2064	+
CCN(CC)CCN=C1CCCc2ccccc2N1	-0.000299	·	-0.493	5.3	-0.309	-1.7	·	·	·	·	·
CCOC(=O)c1ccccc1NC1c2ccccc2C(=O)N1c1cc(C)ccn1 (configuration not stated)	·	5.1	·	·	·	·	·	·	·	·	·
COc1cc(C2C(C#N)=C(N)Oc3cc(C)n(CC4CCCO4)c(=O)c32)cc2c1OCO2 (configuration not stated)	0.824	-51.3	-0.244	5.0	-0.532	-0.4	·	·	·	·	·
CCOC(=O)N1CCC(NC(=O)c2cccc3c2C(=O)N(c2ccc(OC)cc2)C3)CC1	2.55*	3.0	5.2*	11.8	0.11	8.7	?	-81.6	10556*	1464	+
O=CN1Cc2[nH]c3ccccc3c2N(c2ccc(Cl)cc2)C1=O	4.77*	7.8	8.98*	0.2	-0.0465	-8.9	16.2	-19.6	10080*	1192	i
O=C(Nc1nc2n(n1)C(c1ccccc1)C=C(c1ccccc1)N2)c1ccco1 (configuration not stated)	19.1*	21.7	2.86*	-11.3	-0.314	-12.5	43.9	26.3	11140*	1520	+
Cc1cc(=O)n(C)c(=O)n1CCCCCN1CCCC1	0.159	·	-1.28	9.2	-1.63*	11.0	·	·	·	·	·	M1 antag conf=660;mGluR4 antag=249
CCOC(=O)c1cc2c(=O)n3ccccc3nc2n(C(C)C)c1=NC(=O)c1ccncc1	2.49*	-14.4	5.65*	19.3	0.0932	10.6	?	-41.1	16620*	1616	+
COc1ccc(C(=O)CSc2nc(SC)ns2)cc1OC	-2.84*	-0.8	8.38*	5.1	-0.727	-1.0	-17.4	-25	17700*	1872	+
SMILES	M1 agonist	mHtt clearance	D1 allo mod	SF1 activator	M1 antag	RORa activator	M1 agonist conf	M4 ag counter	D1 PAM confirm	D1 no dopamine	Isoprot counter	others
CCN1CCN(C(c2cccs2)C(C)NC(=O)CC(C)C)CC1 (configuration not stated)	-2.72*	·	4.67*	3.5	1.15	-6.5	?	-87.3	3812	1520	i
COc1ccccc1N1CCN(Cc2cc(Br)c(O)c3ncccc23)CC1	0.505	·	-1.49	-31.2	0.611	4.8	·	·	·	·	·
CCCCOc1ccc(C(=O)NCc2ccccn2)cc1	-0.285	-3.1	0.49	19.8	-0.16	14.3	·	·	·	·	·
CCOC(=O)C1CCCN(C(=O)c2cc(Cl)ccc2Cl)C1 (configuration not stated)	5.49*	-24.3	4.2*	1.2	1.64	7.6	11.2	-75.7*	5420*	664	i
Cc1ccc(/C(=N\O)c2oc3c(C)c4oc(=O)cc(C)c4cc3c2C)cc1	·	-10.0	·	·	·	·	·	·	·	·	·
C=CCNc1ncnc2c1cnn2-c1ccc(C)cc1C	0.133	·	-1.27	16.3	-0.105	19.4	·	·	·	·	·
